We go through 21 compounds from ChEMBL document CHEMBL4304834, “3-Amino-chromanes and Tetrahydroquinolines as Selective 5-HT2B, 5-HT7, or σ1 Receptor Ligands” (ACS Med Chem Lett, 2019).

The source made the active and inactive calls. No cut-off for these calls is given here. Bounds are passed on as bounds.

Assay [1] has as its target T1, 5-hydroxytryptamine receptor 2B (Homo sapiens, UniProt P41595). Kind of assay: Displacement of [3H]-LSD from human recombinant 5-HT2B receptor stably expressed in HEK cells after 90 mins by microbeta scintillation counting method. Type of assay: cell-based. The essentials: (§1)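 Run by NIMH Psychoactive Drug Screening Program. Otherwise, competition binding curves are generated and pKi is taken from a sigmoidal curve fit. Data are either triplicate measurements within one experiment, with the error from the fit, or the mean of repeated experiments, each run in triplicate.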

The target of assay [2] is Sigma non-opioid intracellular receptor 1 (Homo sapiens, UniProt Q99720). Kind of assay: Displacement of [3H]-Pentazocine from human recombinant sigma1 receptor expressed in HEKT cells after 90 mins by microbeta scintillation counting method. It counts as cell-based. A general note: Displacement assays read how much labelled ligand stays bound in the presence of the test substance.

The target in assay [3] is T2, Sigma intracellular receptor 2 (Homo sapiens, UniProt Q5BJF2). Kind of assay: Displacement of […] from human recombinant sigma2 receptor expressed in HEKT cells after 90 mins by microbeta scintillation counting method. Type of assay: cell-based. The gist of the method: as §1
For assay [4], the target named is 5-hydroxytryptamine receptor 7 (Homo sapiens, UniProt P34969). Kind of assay: Displacement of [3H]-LSD from human recombinant 5-HT7 receptor expressed in stable HEK cells after 90 mins by microbeta scintillation counting method. It counts as cell-based. The conditions noted are these: read-out: pKi (converted). The essentials: as §1
For assay [5], the target named is T3, 5-hydroxytryptamine receptor 1A (Homo sapiens, UniProt P08908).
T3 sequence (P08908 whole entry): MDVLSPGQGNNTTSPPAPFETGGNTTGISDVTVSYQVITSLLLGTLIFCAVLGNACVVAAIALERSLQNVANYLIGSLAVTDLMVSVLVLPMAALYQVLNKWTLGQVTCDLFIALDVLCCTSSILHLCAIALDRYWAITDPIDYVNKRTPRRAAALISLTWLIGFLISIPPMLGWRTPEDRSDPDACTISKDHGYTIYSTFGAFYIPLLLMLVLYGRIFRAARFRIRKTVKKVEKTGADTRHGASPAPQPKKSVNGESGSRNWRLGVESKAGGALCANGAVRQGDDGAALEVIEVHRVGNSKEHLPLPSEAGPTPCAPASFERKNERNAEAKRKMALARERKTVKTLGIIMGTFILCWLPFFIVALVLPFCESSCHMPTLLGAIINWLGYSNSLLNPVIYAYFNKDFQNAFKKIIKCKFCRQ
Nature of the assay: Displacement of [3H]-Way100635 from human recombinant 5-HT1A expressed in stable CHO cells after 90 mins by microbeta scintillation counting method. It counts as cell-based. The conditions noted are these: read-out: pKi (converted). The gist of the method:
as §1

The target in assay [6] is T1, 5-hydroxytryptamine receptor 2B. Nature of the assay: Displacement of [3H]-LSD from human recombinant 5-HT2B receptor stably expressed in HEK cells at 10 uM after 90 mins by microbeta scintillation counting method relative to control. Type of assay: cell-based. The gist of the method: (§2)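 Radioligand binding run by the NIMH Psychoactive Drug Screening Program. […] Otherwise Ki comes from sigmoidal curve fits of triplicate measurements in a single experiment, or is averaged over repeated experiments each run in triplicate.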

In assay [7] the target is T2, Sigma intracellular receptor 2. Nature of the assay: Displacement of […] from human recombinant sigma2 receptor expressed in HEKT cells at 10 uM after 90 mins by microbeta scintillation counting method relative to control. It counts as cell-based. The gist of the method: as §2
Assay [8] relates to 661W. Kind of assay: Cytoprotective activity in mouse 661W cells assessed as inhibition of t-BHP induced oxidative stress by measuring increase in cell viability at 50 to 100 uM after 24 hrs by MTT assay (Rvb < 50%). It counts as functional, cell-based. For orientation: Formazan colour is commonly taken as a measure of viable cells.
For assay [9], the system named is 661W. Kind of assay: Cytoprotective activity in mouse 661W cells assessed as reduction in tBHP-induced ROS level at 20 to 50 uM after 2 hrs by […] fluorescent microscopic analysis. It counts as functional, cell-based. The essentials:
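661W cells seeded on coverslips for 18 h, then exposed 2 h to 55 μM tBHP with or without test agent or (+)-pentazocine. ROS are detected with CellROX green dye by epifluorescence, with DAPI marking nuclei. Fluorescence intensity is quantified as mean ± SD from three independent experiments, each run in duplicate.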

For assay [10], the species on record is Homo sapiens. Nature of the assay: Selectivity index, ratio of Ki for human recombinant sigma2 receptor to Ki for human recombinant 5-HT2B receptor. The essentials: (§3)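 Both Ki values in each ratio come from NIMH Psychoactive Drug Screening Program radioligand binding. […] Other targets were given full binding curves, measured in triplicate, and Ki was taken from a sigmoidal curve fit. Some values were repeated in duplicate or triplicate independent experiments.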

For assay [11], the species on record is Homo sapiens. Kind of assay: Selectivity index, ratio of Ki for human recombinant 5-HT2B receptor to Ki for human recombinant sigma1 receptor.
For assay [12], the species on record is Homo sapiens. Nature of the assay: Selectivity index, ratio of Ki for human recombinant sigma2 receptor to Ki for human recombinant sigma1 receptor. The gist of the method:
as §3

Sigma non-opioid intracellular receptor 1, sequence (Q99720 whole entry): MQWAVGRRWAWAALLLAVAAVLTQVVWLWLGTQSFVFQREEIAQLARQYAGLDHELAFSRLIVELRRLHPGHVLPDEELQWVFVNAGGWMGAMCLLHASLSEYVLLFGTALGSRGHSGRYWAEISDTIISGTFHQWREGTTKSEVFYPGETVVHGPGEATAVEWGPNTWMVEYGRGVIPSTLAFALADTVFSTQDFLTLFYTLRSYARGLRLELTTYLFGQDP
T1 sequence (P41595 whole entry): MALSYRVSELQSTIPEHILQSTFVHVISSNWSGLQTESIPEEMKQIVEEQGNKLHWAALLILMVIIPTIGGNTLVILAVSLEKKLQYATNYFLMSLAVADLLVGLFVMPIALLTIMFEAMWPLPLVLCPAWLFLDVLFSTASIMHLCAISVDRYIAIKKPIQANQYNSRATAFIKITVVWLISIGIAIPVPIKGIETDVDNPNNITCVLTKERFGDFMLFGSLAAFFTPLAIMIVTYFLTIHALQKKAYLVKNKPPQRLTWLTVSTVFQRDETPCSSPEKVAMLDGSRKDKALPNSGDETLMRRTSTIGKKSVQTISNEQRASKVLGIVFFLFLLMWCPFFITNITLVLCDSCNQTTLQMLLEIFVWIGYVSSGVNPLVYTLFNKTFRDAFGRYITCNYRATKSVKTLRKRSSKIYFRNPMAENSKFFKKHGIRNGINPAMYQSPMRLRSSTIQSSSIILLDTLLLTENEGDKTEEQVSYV
T2 sequence (Q5BJF2 whole entry): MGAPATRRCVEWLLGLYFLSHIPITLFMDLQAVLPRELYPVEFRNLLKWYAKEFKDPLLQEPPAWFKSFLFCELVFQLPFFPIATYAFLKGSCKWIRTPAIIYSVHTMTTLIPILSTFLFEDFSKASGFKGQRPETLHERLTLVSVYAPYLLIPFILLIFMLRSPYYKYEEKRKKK
5-hydroxytryptamine receptor 7, sequence (P34969 whole entry): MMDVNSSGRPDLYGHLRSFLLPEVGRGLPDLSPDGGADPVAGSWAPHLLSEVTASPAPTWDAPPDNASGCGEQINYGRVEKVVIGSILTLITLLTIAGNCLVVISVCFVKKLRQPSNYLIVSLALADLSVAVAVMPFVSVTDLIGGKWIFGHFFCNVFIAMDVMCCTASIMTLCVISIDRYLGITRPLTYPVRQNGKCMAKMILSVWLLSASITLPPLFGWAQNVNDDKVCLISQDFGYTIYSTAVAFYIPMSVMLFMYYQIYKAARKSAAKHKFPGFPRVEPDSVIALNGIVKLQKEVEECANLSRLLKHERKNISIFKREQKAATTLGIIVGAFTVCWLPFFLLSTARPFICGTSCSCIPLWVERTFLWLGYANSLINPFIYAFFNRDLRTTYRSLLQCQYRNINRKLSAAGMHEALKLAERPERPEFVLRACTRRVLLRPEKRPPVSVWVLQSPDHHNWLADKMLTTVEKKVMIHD

Regarding `CN1CC[C@H]2c3ccc(O)cc3OC[C@]21C` (racemic), the Ki in [1] (read-out: pKi (converted)) is 1000 nM; in [2] (read-out: pKi (converted)), 50.1 nM; in [3], 3980 nM.

`COc1ccc2c(c1)[C@@H]1CCN[C@]1(C)CO2` (racemic): the Ki was 631 nM in assay [1] (read-out: pKi (converted)), 200 nM in assay [4], 126 nM in [2] (read-out: pKi (converted)) and 3160 nM in [3].

Consider `C[C@@]12COc3c(Br)cccc3[C@@H]1CCN2` (racemic), for which the Ki in assay [5] was 1000 nM; in assay [1] (read-out: pKi (converted)) it was 20 nM; in assay [4], 398 nM; in [2] (read-out: pKi (converted)), 501 nM; in [3] it was 631 nM.

With `CN1CC[C@H]2c3ccccc3N(c3ccccc3)C[C@]21C` (racemic), the Ki in assay [5] was 200 nM; in [1] (read-out: pKi (converted)), 200 nM; in assay [4], 2.69 nM; in [2] (read-out: pKi (converted)), 162 nM; in assay [3], 158 nM.

Regarding `CC[C@H]1c2c(ccc3ccccc23)OC[C@@]1(C)N` (racemic), the Ki in assay [5] was 316 nM; in [1] (read-out: Ki), 20 nM; in assay [4] it was 692 nM; in [2] (read-out: pKi (converted)), 1000 nM; in assay [3], 2000 nM.

`CC(=O)N1CC[C@H]2c3ccccc3N(c3ccccc3)C[C@]21C` (racemic): the Ki is greater than 10000 nM in [1] (read-out: pKi (converted)) and 1260 nM in [3]. In assay [6], the inhibition was less than 50%.

As to `CC(=O)N1CC[C@H]2c3cccc(-c4ccccc4)c3OC[C@]21C` (racemic), the Ki was 501 nM in assay [1] (read-out: pKi (converted)) and 1260 nM in assay [3].

Consider `CC[C@H]1c2ccc(O)cc2OC[C@@]1(C)N` (racemic), for which the Ki in assay [1] (read-out: pKi (converted)), in assay [2] (read-out: pKi (converted)) and in assay [3] was greater than 10000 nM in each case. Also, the inhibition in assay [6] and in assay [7] was less than 50% in each case.

For `CC(C)=CCN1CC[C@]2(C)c3cc(O)ccc3C[C@H]1[C@H]2C`, the result with 661W [8] was Active. Also, the inhibition entry with 661W [9] is “Active”.

Regarding `CC[C@H]1c2ccc3ccccc3c2OC[C@@]1(C)N` (racemic), the Ki is 2510 nM in assay [5]; 3.5 nM in assay [1] (read-out: Ki); 1000 nM in assay [4]; 3160 nM in [2] (read-out: pKi (converted)); 316 nM in assay [3]. Moreover, in the assay filed under Homo sapiens [10], the Ratio Ki worked out at 150.

For the compound `C[C@@]12COc3ccc(-c4ccccc4)cc3[C@@H]1CCN2` (racemic), the Ki in [1] (read-out: pKi (converted)) is 251 nM; in assay [4] it was 1000 nM; in [2] (read-out: pKi (converted)), 12.6 nM; in assay [3], 79.4 nM.

In the case of `CN1CC[C@H]2c3cccc(-c4ccccc4)c3OC[C@]21C` (racemic), the Ki in [5] was 200 nM; in assay [1] (read-out: pKi (converted)), 251 nM; in assay [4], 20 nM; in assay [2] (read-out: pKi (converted)), 50.1 nM; in assay [3], 316 nM.

Regarding `C[C@@]12COc3cc(OCc4ccccc4)ccc3[C@@H]1CCN2` (racemic), the values for the Ki in [1] (read-out: pKi (converted)), in assay [2] (read-out: pKi (converted)) and in assay [3] were 126 nM, 7.94 nM and 100 nM, respectively.

For the compound `Cc1cc(C)c2c(c1)OC[C@@]1(C)NCC[C@@H]21` (racemic), the Ki was 79.4 nM in assay [1] (read-out: pKi (converted)), 1260 nM in [4], 63.1 nM in assay [2] (read-out: pKi (converted)) and 316 nM in [3].

On to `CC[C@H]1c2cc(OC)ccc2OC[C@@]1(C)N` (racemic), for which the Ki is 2510 nM in assay [5], 251 nM in assay [1] (read-out: pKi (converted)), 398 nM in assay [2] (read-out: pKi (converted)) and greater than 10000 nM in assay [3]. For the same compound, the inhibition in [7] is less than 50%.

As for `Cc1ccc(N2C[C@@]3(C)NCC[C@H]3c3cc(C)ccc32)cc1` (racemic), the Ki in assay [1] (read-out: pKi (converted)) is 316 nM; in assay [4] it was 200 nM; in assay [2] (read-out: pKi (converted)) it was 251 nM; in assay [3] it was 316 nM.

With `CC(=O)N1CC[C@H]2c3ccc(O)cc3OC[C@]21C` (racemic), the Ki in assay [1] (read-out: pKi (converted)), in assay [2] (read-out: pKi (converted)) and in assay [3] was greater than 10000 nM throughout. The inhibition in assay [6] and in [7] was less than 50% each time.

On to `C[C@@]12COc3c(-c4ccccc4)cccc3[C@@H]1CCN2` (racemic), for which the Ki in [5] was 200 nM; in assay [1] (read-out: pKi (converted)) it was 158 nM; in assay [4], 23.4 nM; in assay [2] (read-out: pKi (converted)) it was 39.8 nM; in assay [3] it was 126 nM.

With `CC[C@H]1c2cc(-c3ccccc3)ccc2OC[C@@]1(C)N` (racemic), the Ki in assay [5] was 2000 nM; in [1] (read-out: pKi (converted)) it was 126 nM; in [2] (read-out: Ki) it was 16 nM; in assay [3] it was 316 nM. The figures for the Ratio Ki in the assay listed under Homo sapiens [11] and in the assay filed under Homo sapiens [12] were 10 and greater than 200, respectively.

As to `C[C@@]12COc3cc(O)ccc3[C@@H]1CCN2` (racemic), the figures for the Ki in [1] (read-out: pKi (converted)), in assay [2] (read-out: pKi (converted)) and in assay [3] were greater than 10000 nM, greater than 10000 nM and 1000 nM, respectively. Moreover, the inhibition in assay [6] was less than 50%.

Take `C[C@@]12CN(c3ccc(Br)cc3)c3ccc(Br)cc3[C@@H]1CCN2` (racemic): the Ki in assay [1] (read-out: pKi (converted)) was 316 nM; in assay [4], 200 nM; in assay [2] (read-out: pKi (converted)) it was 158 nM; in [3], 79.4 nM.

The term inhibition denotes the change of the read-out against control, counted positive when it falls.
